According to ChEMBL document CHEMBL1806421, “Design, synthesis and biological evaluation of urea derivatives from o-hydroxybenzylamines and phenylisocyanate as potential FabH inhibitors” (Bioorg Med Chem, 2011):
pIC50: −log10 of the molar value. ≈ marks a conversion by molar mass, not a printed value.

Assays:
Escherichia coli = experiment: Antibacterial activity against Escherichia coli ATCC 35218 after 24 hrs by MTT assay; type: functional; settings: ATCC 35218, 24 h
In short: (§1)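 MIC by MTT colorimetry in Mueller-Hinton medium. Inoculum was about 10⁵ cfu/mL, added to serial dilutions made from DMSO solutions, then incubated at 37 °C for 24 h. MTT in PBS (0.01 mol/L, pH 7.4; 2 mg/mL) was added to each well. Dye was extracted with isopropanol containing 5% 1 mol/L HCl for 12 h at room temperature, and OD was read at 550 nm.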

Bacillus subtilis = experiment: Antibacterial activity against Bacillus subtilis after 24 hrs by MTT assay; type: functional; in short: as §1
Staphylococcus aureus = experiment: Antibacterial activity against Staphylococcus aureus after 24 hrs by MTT assay; type: functional; in short: as §1
Pseudomonas fluorescens = experiment: Antibacterial activity against Pseudomonas fluorescens after 24 hrs by MTT assay; type: functional; in short: as §1
[1] = Toxicity in erythrocytes assessed as hemolytic activity; type: cell-based; settings: erythrocyte
[2] = biological target: T1, 3-oxoacyl-[acyl-carrier-protein] synthase 3 (Escherichia coli, UniProt C3TDZ2); experiment: Inhibition of Escherichia coli FabH expressed in Escherichia coli DH10B cells assessed as incorporation of 3H signal in the product after 25 mins by liquid scintillation
T1 sequence (C3TDZ2 whole entry): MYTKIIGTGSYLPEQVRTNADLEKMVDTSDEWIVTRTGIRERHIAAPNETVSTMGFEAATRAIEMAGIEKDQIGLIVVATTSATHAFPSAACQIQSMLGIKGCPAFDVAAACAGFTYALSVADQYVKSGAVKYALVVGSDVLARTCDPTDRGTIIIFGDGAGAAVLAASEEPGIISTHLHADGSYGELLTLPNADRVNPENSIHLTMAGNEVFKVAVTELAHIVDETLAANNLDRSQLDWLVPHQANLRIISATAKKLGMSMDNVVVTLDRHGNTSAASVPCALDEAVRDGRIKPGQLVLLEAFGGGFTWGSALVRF
In short: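 Native E. coli FabH was expressed from pET30 in DH10B and purified by Q-Sepharose, MonoQ and hydroxyapatite chromatography at 4 °C. Reaction used 20 mM Na₂HPO₄ pH 7.0, 0.5 mM DTT, holo-ACP and 1 nM FabH. It was stopped with ice-cold 50% TCA (5 min on ice) and the protein pelleted. ³H incorporation was read by liquid scintillation. Inhibitors came from DMSO stock, with final DMSO ≤2%.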

SMILES	MIC (Escherichia coli)	MIC (Bacillus subtilis)	MIC (Staphylococcus aureus)	MIC (Pseudomonas fluorescens)	LC30 [1]	pIC50 [2]
O=C(Nc1ccccc1)N(Cc1cc(Br)cc(Br)c1O)c1ccccc1F	50 µg/mL (≈ 101 µM)	50 µg/mL (≈ 101 µM)	25 µg/mL (≈ 50.6 µM)	12.5 µg/mL (≈ 25.3 µM)	–	–
O=C(Nc1ccccc1)N(Cc1cc(Br)cc(Br)c1O)c1ccccc1Br	50 µg/mL (≈ 90.1 µM)	50 µg/mL (≈ 90.1 µM)	50 µg/mL (≈ 90.1 µM)	6.25 µg/mL (≈ 11.3 µM)	–	–
Oc1c(Br)cc(Br)cc1CNc1ccc(Br)cc1	25 µg/mL (≈ 57.3 µM)	50 µg/mL (≈ 115 µM)	50 µg/mL (≈ 115 µM)	50 µg/mL (≈ 115 µM)	–	–
O=C(Nc1ccccc1)N(Cc1cc(Br)ccc1O)c1ccccc1Br	12.5 µg/mL (≈ 26.3 µM)	6.25 µg/mL (≈ 13.1 µM)	25 µg/mL (≈ 52.5 µM)	25 µg/mL (≈ 52.5 µM)	> 10000 µg/mL	4.25
COc1ccc(N(Cc2cc(Br)cc(Br)c2O)C(=O)Nc2ccccc2)cc1	12.5 µg/mL (≈ 24.7 µM)	50 µg/mL (≈ 98.8 µM)	50 µg/mL (≈ 98.8 µM)	25 µg/mL (≈ 49.4 µM)	–	–
O=C(Nc1ccccc1)N(Cc1cc(Br)ccc1O)c1ccccc1Cl	6.25 µg/mL (≈ 14.5 µM)	6.25 µg/mL (≈ 14.5 µM)	3.13 µg/mL (≈ 7.25 µM)	25 µg/mL (≈ 57.9 µM)	> 10000 µg/mL	4.66
Oc1c(Br)cc(Br)cc1CNc1ccccc1Cl	25 µg/mL (≈ 63.9 µM)	6.25 µg/mL (≈ 16 µM)	25 µg/mL (≈ 63.9 µM)	50 µg/mL (≈ 128 µM)	–	–
Oc1ccc(Br)cc1CNc1ccccc1Cl	12.5 µg/mL (≈ 40 µM)	50 µg/mL (≈ 160 µM)	6.25 µg/mL (≈ 20 µM)	25 µg/mL (≈ 80 µM)	–	–
Oc1c(Br)cc(Br)cc1CNc1ccccc1Br	12.5 µg/mL (≈ 28.7 µM)	50 µg/mL (≈ 115 µM)	50 µg/mL (≈ 115 µM)	50 µg/mL (≈ 115 µM)	–	–
COc1ccc(NCc2cc(Br)cc(Br)c2O)cc1	50 µg/mL (≈ 129 µM)	25 µg/mL (≈ 64.6 µM)	50 µg/mL (≈ 129 µM)	50 µg/mL (≈ 129 µM)	–	–
O=C(Nc1ccccc1)N(Cc1cc(Br)ccc1O)c1ccccc1F	12.5 µg/mL (≈ 30.1 µM)	25 µg/mL (≈ 60.2 µM)	50 µg/mL (≈ 120 µM)	25 µg/mL (≈ 60.2 µM)	> 10000 µg/mL	4.43
O=C(Nc1ccccc1)N(Cc1cc(Br)ccc1O)c1ccc(F)cc1	1.56 µg/mL (≈ 3.76 µM)	6.25 µg/mL (≈ 15.1 µM)	3.13 µg/mL (≈ 7.54 µM)	6.25 µg/mL (≈ 15.1 µM)	> 10000 µg/mL	5.18
O=C(Nc1ccccc1)N(Cc1cc(Br)cc(Br)c1O)c1ccc(F)cc1	6.25 µg/mL (≈ 12.6 µM)	12.5 µg/mL (≈ 25.3 µM)	12.5 µg/mL (≈ 25.3 µM)	25 µg/mL (≈ 50.6 µM)	> 10000 µg/mL	4.14
O=C(Nc1ccccc1)N(Cc1cc(Br)ccc1O)c1ccc(Cl)cc1	1.56 µg/mL (≈ 3.61 µM)	6.25 µg/mL (≈ 14.5 µM)	1.56 µg/mL (≈ 3.61 µM)	3.13 µg/mL (≈ 7.25 µM)	> 10000 µg/mL	5.33
Oc1c(Br)cc(Br)cc1CNc1ccccc1F	50 µg/mL (≈ 133 µM)	50 µg/mL (≈ 133 µM)	25 µg/mL (≈ 66.7 µM)	50 µg/mL (≈ 133 µM)	–	–
Oc1c(Br)cc(Br)cc1CNc1ccc(Cl)cc1	25 µg/mL (≈ 63.9 µM)	12.5 µg/mL (≈ 31.9 µM)	12.5 µg/mL (≈ 31.9 µM)	12.5 µg/mL (≈ 31.9 µM)	–	–
Oc1ccc(Br)cc1CNc1ccccc1F	25 µg/mL (≈ 84.4 µM)	50 µg/mL (≈ 169 µM)	25 µg/mL (≈ 84.4 µM)	6.25 µg/mL (≈ 21.1 µM)	–	–

SMILES	MIC (Escherichia coli)	MIC (Bacillus subtilis)	MIC (Staphylococcus aureus)	MIC (Pseudomonas fluorescens)	LC30 [1]	pIC50 [2]
O=C(Nc1ccccc1)N(Cc1cc(Br)cc(Br)c1O)c1ccc(Cl)cc1	3.13 µg/mL (≈ 6.13 µM)	25 µg/mL (≈ 49 µM)	6.25 µg/mL (≈ 12.2 µM)	12.5 µg/mL (≈ 24.5 µM)	> 10000 µg/mL	5.00
Cc1ccc(N(Cc2cc(Br)cc(Br)c2O)C(=O)Nc2ccccc2)cc1	50 µg/mL (≈ 102 µM)	50 µg/mL (≈ 102 µM)	6.25 µg/mL (≈ 12.8 µM)	50 µg/mL (≈ 102 µM)	–	–
Nc1ccn([C@H]2CC[C@@H](COP(=O)(O)O)O2)c(=O)n1	–	–	–	–	> 10000 µg/mL	5.68
Cc1ccc(NCc2cc(Br)ccc2O)cc1	50 µg/mL (≈ 171 µM)	50 µg/mL (≈ 171 µM)	50 µg/mL (≈ 171 µM)	50 µg/mL (≈ 171 µM)	–	–
NC[C@H]1O[C@H](O[C@H]2[C@H](O)[C@@H](O[C@H]3O[C@H](CO)[C@@H](O)[C@H](N)[C@H]3O)[C@H](N)C[C@@H]2N)[C@H](N)[C@@H](O)[C@@H]1O [BEKANAMYCIN]	3.13 µg/mL (≈ 6.47 µM)	1.56 µg/mL (≈ 3.23 µM)	1.56 µg/mL (≈ 3.23 µM)	3.13 µg/mL (≈ 6.47 µM)	–	–
O=C(Nc1ccccc1)N(Cc1cc(Br)ccc1O)c1ccc(Br)cc1	6.25 µg/mL (≈ 13.1 µM)	12.5 µg/mL (≈ 26.3 µM)	12.5 µg/mL (≈ 26.3 µM)	12.5 µg/mL (≈ 26.3 µM)	> 10000 µg/mL	4.39
Oc1c(Br)cc(Br)cc1CNc1ccc(F)cc1	50 µg/mL (≈ 133 µM)	50 µg/mL (≈ 133 µM)	50 µg/mL (≈ 133 µM)	12.5 µg/mL (≈ 33.3 µM)	–	–
Cc1ccc(NCc2cc(Br)cc(Br)c2O)cc1	50 µg/mL (≈ 135 µM)	50 µg/mL (≈ 135 µM)	50 µg/mL (≈ 135 µM)	50 µg/mL (≈ 135 µM)	–	–
Oc1ccc(Br)cc1CNc1ccccc1Br	25 µg/mL (≈ 70 µM)	50 µg/mL (≈ 140 µM)	50 µg/mL (≈ 140 µM)	25 µg/mL (≈ 70 µM)	–	–
COc1ccc(NCc2cc(Br)ccc2O)cc1	50 µg/mL (≈ 162 µM)	50 µg/mL (≈ 162 µM)	50 µg/mL (≈ 162 µM)	50 µg/mL (≈ 162 µM)	–	–
Oc1ccc(Br)cc1CNc1ccc(Br)cc1	25 µg/mL (≈ 70 µM)	25 µg/mL (≈ 70 µM)	25 µg/mL (≈ 70 µM)	12.5 µg/mL (≈ 35 µM)	–	–
COc1ccc(N(Cc2cc(Br)ccc2O)C(=O)Nc2ccccc2)cc1	25 µg/mL (≈ 58.5 µM)	50 µg/mL (≈ 117 µM)	12.5 µg/mL (≈ 29.3 µM)	50 µg/mL (≈ 117 µM)	–	–
O=C(Nc1ccccc1)N(Cc1cc(Br)cc(Br)c1O)c1ccc(Br)cc1	12.5 µg/mL (≈ 22.5 µM)	50 µg/mL (≈ 90.1 µM)	25 µg/mL (≈ 45 µM)	25 µg/mL (≈ 45 µM)	–	–
O=C(Nc1ccccc1)N(Cc1cc(Br)cc(Br)c1O)c1ccccc1Cl	6.25 µg/mL (≈ 12.2 µM)	50 µg/mL (≈ 97.9 µM)	12.5 µg/mL (≈ 24.5 µM)	25 µg/mL (≈ 49 µM)	> 10000 µg/mL	4.29
Cc1ccc(N(Cc2cc(Br)ccc2O)C(=O)Nc2ccccc2)cc1	50 µg/mL (≈ 122 µM)	12.5 µg/mL (≈ 30.4 µM)	50 µg/mL (≈ 122 µM)	50 µg/mL (≈ 122 µM)	–	–
Oc1ccc(Br)cc1CNc1ccc(Cl)cc1	6.25 µg/mL (≈ 20 µM)	25 µg/mL (≈ 80 µM)	6.25 µg/mL (≈ 20 µM)	12.5 µg/mL (≈ 40 µM)	–	–
Oc1ccc(Br)cc1CNc1ccc(F)cc1	12.5 µg/mL (≈ 42.2 µM)	50 µg/mL (≈ 169 µM)	12.5 µg/mL (≈ 42.2 µM)	25 µg/mL (≈ 84.4 µM)	–	–
